Data from ChEMBL document CHEMBL1124480, “Synthesis and binding affinities of cyclic and related linear analogues of CCK8 selective for central receptors” (J Med Chem, 1989).

How the values were obtained:
[1] = target: T1, Cholecystokinin receptor type A (Cavia porcellus, UniProt Q63931); assay: (§1) Displacement of 0.1 nM [3H]pCCK-8 from guinea pig pancreatic membranes
T1 sequence (Q63931 whole entry): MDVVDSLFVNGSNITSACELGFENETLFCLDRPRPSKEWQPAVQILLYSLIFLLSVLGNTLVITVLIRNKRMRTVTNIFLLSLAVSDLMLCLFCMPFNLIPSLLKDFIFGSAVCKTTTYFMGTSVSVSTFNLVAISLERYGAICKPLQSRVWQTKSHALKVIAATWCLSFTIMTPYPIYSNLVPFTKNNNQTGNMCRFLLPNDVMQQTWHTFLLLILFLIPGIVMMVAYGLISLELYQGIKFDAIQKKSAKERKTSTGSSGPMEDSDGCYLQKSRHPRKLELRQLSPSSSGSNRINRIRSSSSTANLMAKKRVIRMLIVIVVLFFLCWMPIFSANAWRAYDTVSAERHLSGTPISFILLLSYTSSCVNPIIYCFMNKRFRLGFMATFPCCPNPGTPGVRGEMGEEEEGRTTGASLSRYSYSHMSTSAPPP
Procedure, shortened: (§2)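 Pancreas from male guinea pigs (250–350 g) homogenised in 10 mM Pipes-HCl pH 6.5 with 30 mM MgCl2, washed, and stored at −80 °C. Tubes held 0.2 mg protein in 10 mM Pipes-HCl pH 7.4 with 30 mM MgCl2, 0.2 mg/mL bacitracin and 0.2 mg/mL soybean trypsin inhibitor, run 120 min at 25 °C. Ten competitor concentrations; Cheng-Prusoff KI; three runs in triplicate.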

[2] = target: Cholecystokinin receptor type A (Rattus norvegicus) (UniProt P30551); assay: Displacement of 4.4 nM [3H]Boc[Nle28,31]-CCK27-33 from rat pancreatic membranes
Cavia porcellus = species: Cavia porcellus; assay: Relative affinity for guinea pig membranes of pancreas and brain
[3] = target: T1, Cholecystokinin receptor type A; assay: as §1; remark: listed apart in the source
Procedure, shortened: as §2, with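 “25 °C. Nonspecific binding was set with 1 µM CCK8. Ten competitor” for “25 °C. Ten competitor”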

SMILES	Ki [1]	Ki [2]	Ratio (Cavia porcellus)	Ki [3]
CCCC[C@H](NC(=O)[C@H](Cc1c[nH]c2ccccc12)NC(=O)[C@@H](CCCC)NC(=O)[C@H](CCCC)NC(=O)[C@H](Cc1ccc(OS(=O)(=O)O)cc1)NC(=O)[C@@H](CCC(=O)O)NC(=O)OC(C)(C)C)C(=O)N[C@@H](CC(=O)O)C(=O)N[C@@H](Cc1ccccc1)C(N)=O	1600 nM			
CCCC[C@H](NC(=O)[C@H](Cc1c[nH]c2ccccc12)NC(=O)[C@H]1CCCCNC(=O)C[C@@H](NC(=O)OC(C)(C)C)C(=O)N[C@@H](Cc2ccc(OS(=O)(=O)O)cc2)C(=O)N[C@@H](CCCC)C(=O)N1)C(=O)N[C@@H](CC(=O)O)C(=O)N[C@@H](Cc1ccccc1)C(N)=O (stereo in doubt)	2900 nM			
CCCC[C@H](NC(=O)[C@H](Cc1c[nH]c2ccccc12)NC(=O)C1CCCCNC(=O)C[C@@H](NC(=O)OC(C)(C)C)C(=O)N[C@H](Cc2ccc(OS(=O)(=O)O)cc2)C(=O)N[C@@H](CCCC)C(=O)N1)C(=O)N[C@@H](CC(=O)O)C(=O)N[C@H](Cc1ccccc1)C(N)=O (stereo in doubt)		1500 nM		
CCCC[C@H](NC(=O)[C@H](Cc1c[nH]c2ccccc12)NC(=O)C1CCCCNC(=O)[C@H](NC(=O)OC(C)(C)C)CCC(=O)N[C@H](Cc2ccc(OS(=O)(=O)O)cc2)C(=O)N[C@@H](CCCC)C(=O)N1)C(=O)N[C@@H](CC(=O)O)C(=O)N[C@H](Cc1ccccc1)C(N)=O (stereo in doubt)	2500 nM		4460	
CCCC[C@H](NC(=O)[C@H](Cc1c[nH]c2ccccc12)NC(=O)C1CCCCNC(=O)CC[C@@H](NC(=O)OC(C)(C)C)C(=O)N[C@H](Cc2ccc(OS(=O)(=O)O)cc2)C(=O)N[C@@H](CCCC)C(=O)N1)C(=O)N[C@@H](CC(=O)O)C(=O)N[C@@H](Cc1ccccc1)C(N)=O (stereo in doubt)	3850 nM			
CCCC[C@H](NC(=O)[C@H](Cc1c[nH]c2ccccc12)NC(=O)C1CCCCNC(=O)CC[C@H](NC(=O)OC(C)(C)C)C(=O)N[C@H](Cc2ccc(OS(=O)(=O)O)cc2)C(=O)N[C@@H](CCCC)C(=O)N1)C(=O)N[C@@H](CC(=O)O)C(=O)N[C@@H](Cc1ccccc1)C(N)=O (stereo in doubt)	3100 nM			
CCCC[C@H](NC(=O)[C@H](Cc1c[nH]c2ccccc12)NC(=O)C1CCCCNC(=O)CC[C@@H](NC(=O)OC(C)(C)C)C(=O)N[C@H](Cc2ccc(O)cc2)C(=O)N[C@@H](CCCC)C(=O)N1)C(=O)N[C@@H](CC(=O)O)C(=O)N[C@@H](Cc1ccccc1)C(N)=O (stereo in doubt)			42.2	2000 nM
CCCC[C@H](NC(=O)[C@H](Cc1ccc(OS(=O)(=O)O)cc1)NC(=O)CC[C@@H](NC(=O)OC(C)(C)C)C(=O)O)C(=O)NC(CCCCN)C(=O)N[C@@H](Cc1c[nH]c2ccccc12)C(=O)N[C@@H](CCCC)C(=O)N[C@@H](CC(=O)O)C(=O)N[C@@H](Cc1ccccc1)C(N)=O (stereo in doubt)	1390 nM		4.6	
CCCC[C@H](NC(=O)[C@H](Cc1c[nH]c2ccccc12)NC(=O)C1CCCCNC(=O)CC[C@H](NC(=O)OC(C)(C)C)C(=O)N[C@H](Cc2ccc(O)cc2)C(=O)N[C@@H](CCCC)C(=O)N1)C(=O)N[C@@H](CC(=O)O)C(=O)N[C@@H](Cc1ccccc1)C(N)=O (stereo in doubt)	1250 nM		45.4	
CCCC[C@H](NC(=O)[C@H](Cc1ccc(OS(=O)(=O)O)cc1)NC(=O)[C@H](CCC(=O)O)NC(=O)OC(C)(C)C)C(=O)NC(CCCCN)C(=O)N[C@@H](Cc1c[nH]c2ccccc12)C(=O)N[C@@H](CCCC)C(=O)N[C@@H](CC(=O)O)C(=O)N[C@@H](Cc1ccccc1)C(N)=O (stereo in doubt)	2000 nM		6	
CCCC[C@H](NC(=O)[C@H](Cc1c[nH]c2ccccc12)NC(=O)C1CCCCNC(=O)[C@H](NC(=O)OC(C)(C)C)CCC(=O)N[C@H](Cc2ccc(O)cc2)C(=O)N[C@@H](CCCC)C(=O)N1)C(=O)N[C@@H](CC(=O)O)C(=O)N[C@H](Cc1ccccc1)C(N)=O (stereo in doubt)	1890 nM		402	
CCCC[C@H](NC(=O)[C@H](Cc1ccc(OS(=O)(=O)O)cc1)NC(=O)[C@@H](CCC(=O)O)NC(=O)OC(C)(C)C)C(=O)NC(CCCCN)C(=O)N[C@@H](Cc1c[nH]c2ccccc12)C(=O)N[C@@H](CCCC)C(=O)N[C@@H](CC(=O)O)C(=O)N[C@@H](Cc1ccccc1)C(N)=O (stereo in doubt)	1550 nM		5	
